Measurements from publication PMC3763817 (Chemistry & biology, 2013).
Substitutions are numbered along the chain they refer to. Names and notes keep the numbering of the source. Values belong to the molecule of their own block, whether it stands above or below them. Square brackets hold non-standard residues; d marks the D form. Ends that are not written are not given here. Peptide text beside a SMILES is read from it. * marks the point of attachment. Biotin = O=C1N[C@H]2[C@H](CS[C@H]2CCCCC(=O)*)N1; lc = a hydrocarbon chain of 6 methylene groups; Abu = CC[C@H](N)C(=O)O; Dap = NC[C@H](N)C(=O)O; Acryloyl = C=CC(=O)*

How the values were obtained:
[1] = target: T1, his6-Siah1 T156C (aa 81-282) (Homo sapiens, UniProt Q8IUQ4, T156C); experiment: DELFIA displacement of biotin-PHYL, mutant T156C Siah; format: binding
T1 sequence (Q8IUQ4 81-282 T156C): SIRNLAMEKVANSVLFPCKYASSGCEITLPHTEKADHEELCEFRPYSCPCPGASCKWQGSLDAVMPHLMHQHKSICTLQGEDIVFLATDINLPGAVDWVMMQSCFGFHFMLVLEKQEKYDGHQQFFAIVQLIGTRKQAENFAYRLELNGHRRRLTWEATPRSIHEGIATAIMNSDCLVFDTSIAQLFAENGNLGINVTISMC

[2] = target: T2, his6-Siah1 (aa 81-282) (Homo sapiens, UniProt Q8IUQ4); experiment: DELFIA displacement of biotin-PHYL, wild type Siah; format: binding
T2 sequence (Q8IUQ4 81-282): T1 sequence (Q8IUQ4 81-282 T156C) with C76T

[3] = system: wt Siah1; experiment: MALDI-TOF MS of covalent modification, wt Siah1; format: binding; conditions: protein incubated with peptide in 0.5x PBS (Figures 2e, 3d)
In short: (§1)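 Siah1 residues 81-282 (wild type or T156C mutant) from pET15b expression, incubated with peptide in 0.5x PBS. Equal volumes of sample and sinapic acid matrix (20 mg/ml in 50% acetonitrile-0.1% TFA) were co-crystallised on target and air-dried 5 min. Controls were buffer-only and protein spectra. Peaks were picked by centroid mass find (S/N threshold 5, peak width 40 m/z, 80% height, Top Hat baseline subtraction).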

[4] = system: substrate-binding domain of Siah; conditions: ref House et al., 2003, 2006; cited from earlier work
[5] = system: Siah1 T156C; experiment: MALDI-TOF MS of covalent modification, Siah1 T156C; format: binding; conditions: protein incubated with peptide in 0.5x PBS (Figure 2d)
In short: as §1

[6] = system: T156C Siah1; experiment: X-ray crystal structure of BI-117C3/T156C Siah1 complex; format: binding; conditions: crystal structure at 2.8 Å, judged by refined atomic B-factors
In short: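 Siah1 residues 81–282 with T156C mutation, purified by a published method, mixed with 2-fold excess test peptide at 4 °C for 16–18 h. Doubly peptide-bound dimer isolated by anion exchange. Sitting-drop vapour-diffusion crystals grown over 60–65% MPD, 100 mM N,N-bis(2-hydroxyethyl)glycine pH 9.0. Synchrotron data; molecular replacement using a refined covalent peptide–Siah1 dimer as search model.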

[7] = target: T3, his6-Siah1 (aa 81-282) (UniProt Q8IUQ4 81-282); experiment: DELFIA displacement assay
T3 sequence (looked up): T1 sequence (Q8IUQ4 81-282 T156C) with C76T

[8] = target: T4, his6-Siah1 T156C (aa 81-282) (UniProt Q8IUQ4 81-282, T156C); experiment: DELFIA displacement assay
T4 sequence (looked up): T1 sequence (Q8IUQ4 81-282 T156C)

[9] = target: the molecule itself; experiment: crystal structure
[10] = target: T4, his6-Siah1 T156C (aa 81-282); experiment: DELFIA displacement assay; remark: listed apart in the source

Molecule: C=CC(=O)NCCCC[C@H](NC(=O)[C@@H]1CCCN1C(=O)[C@H](CCCNC(=N)N)NC(=O)[C@@H](NC(=O)[C@H](CCSC)NC(=O)[C@H](C)NC(=O)[C@@H](NC(=O)[C@@H]1CCCN1C(=O)[C@H](CCCNC(=N)N)NC(=O)[C@H](CC(C)C)NC(=O)[C@H](CCCCN)NC(C)=O)C(C)C)C(C)C)C(=O)N[C@H](C(=O)N[C@@H](CCCNC(=N)N)C(N)=O)C(C)C [BI-107F7] (Ac-KLRPVAMVRPK(Acryloyl)VR-NH2)
Covalent modification of wt Siah1 by MALDI-TOF mass spectrometry [3]: confirmed the formation of the covalent complex

Molecule: Ac-QQERTKLRPVAMVRPTVRVQPQL-NH2 [PHYL]
Affinity for the substrate-binding domain of Siah [4]: low micromolar affinity

Molecule: Ac-RQIKIWFQNRRMKWKKPPPPPPPPPPQQERTKLRPVAMVRPTVRVQPQL-NH2 [PEN-P10-PHYL, reference compound]
IC50 [2]: 1 µM

Molecule: C=CC(=O)NC[C@H](NC(=O)[C@@H](NC(=O)[C@@H]1CCCN1C(=O)[C@H](CCCNC(=N)N)NC(=O)[C@H](CC(C)C)NC(=O)[C@H](CCCCN)NC(C)=O)C(C)C)C(=O)N[C@@H](CCSC)C(=O)N[C@H](C(=O)N[C@@H](CCCNC(=N)N)C(=O)N1CCC[C@H]1C(=O)N[C@@H](Cc1c[nH]c2ccccc12)C(=O)N[C@H](C(=O)N[C@@H](CCCNC(=N)N)C(N)=O)C(C)C)C(C)C [BI-117C3] (Ac-KLRPV[Dap](Acryloyl)MVRPWVR-NH2)
Covalent modification of Siah1 T156C by MALDI-TOF mass spectrometry [5]: expected mass increase
Covalent modification of wt Siah1 by MALDI-TOF mass spectrometry [3]: unable to covalently modify wt Siah1
Efficiency of covalent thioether bond formation to Cys156 [6]: ~ 100%

B2: Siah1 81-282 (wild-type) (domain or fragment, UniProt Q8IUQ4 81-282, looked up)
chain: T1 sequence (Q8IUQ4 81-282 T156C) with C76T
binding result [9]: binds

B3: Siah1 81-282 (T156C mutant), for crystallographic studies (domain or fragment, UniProt Q8IUQ4 81-282, looked up)
chain: T1 sequence (Q8IUQ4 81-282 T156C)
binding result [9]: binds

Molecule: Ac-KLRPV[Abu]MVRPTVR-NH2 [BI-107E1 (Ac-KLRPVεMVRPTVR-NH2)]
IC50 [8]: 2 µM
IC50 [7]: 2 µM

Molecule: Ac-KLRPVAMVRPTVR-NH2 [BI-107D1 (Ac-KLRPVAMVRPTVR-NH2)]
IC50 [8]: 1 µM
IC50 [7]: 1 µM

Molecule: Ac-KLRPVAMVRPWVR-NH2 [BI-107F1 (Ac-KLRPVAMVRPWVR-NH2)]
IC50 [8]: 0.4 µM

Molecule: {Biotin-lc}-QQERTKLRPVAMVRPTVRVQPQL [biotin-PHYL (biotin-lc-QQERTKLRPVAMVRPTVRVQPQL)]
binding result [10]: binds

Next, values leading:

IC50 [1]: 1 µM
IC50 [2]: 1 µM
Molecule: Ac-KLRPVAMVRPTVR-NH2 [BI-107D1]

IC50 [7]: 0.1 µM
Molecule: Ac-KLRPVAMVRPK(Acryloyl)VR-NH2 [BI-107F7 (Ac-KLRPVAMVRPαVR-NH2)]

IC50 [8]: 0.006 µM
IC50 [7]: > 100 µM
B1: BI-117C3 (Ac-KLRPVδMVRPWVR-NH2) (peptide)
chain: Ac-KLRPV[Dap](Acryloyl)MVRPWVR-NH2
SMILES: C=CC(=O)NC[C@H](NC(=O)[C@@H](NC(=O)[C@@H]1CCCN1C(=O)[C@H](CCCNC(=N)N)NC(=O)[C@H](CC(C)C)NC(=O)[C@H](CCCCN)NC(C)=O)C(C)C)C(=O)N[C@@H](CCSC)C(=O)N[C@H](C(=O)N[C@@H](CCCNC(=N)N)C(=O)N1CCC[C@H]1C(=O)N[C@@H](Cc1c[nH]c2ccccc12)C(=O)N[C@H](C(=O)N[C@@H](CCCNC(=N)N)C(N)=O)C(C)C)C(C)C

IC50 [8]: 0.9 µM
Molecule: Ac-KLRPVAMVRPMVR-NH2 [BI-107E12 (Ac-KLRPVAMVRPMVR-NH2)]

IC50 [7]: 0.5 µM
Molecule: Ac-QQERTKLRPVAMVRPTVRVQPQL-NH2 [PHYL (Ac-QQERTKLRPVAMVRPTVRVQPQL-NH2)]
